Source: ChEMBL document CHEMBL4266000, “Discovery of Novel 4-Arylisochromenes as Anticancer Agents Inhibiting Tubulin Polymerization” (ACS Med Chem Lett, 2018)
Active and inactive are the calls of the source. The calls are words filed in the database; no cut-off is given here.

How the values were obtained:
HCT-8 = experiment: Antiproliferative activity against human HCT8 cells after 72 hrs by MTT assay; format: functional, cell-based; settings: HCT-8, 72 h
Method in brief: (§1)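 MTT viability read-out after 72 h continuous exposure to test compounds. Performed in triplicate and reported as IC50, means ± SD, n = 3.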

[1] = Inhibition of porcine brain tubulin polymerization after 30 mins by spectrophotometric method; design: species or system Sus scrofa
K562 [2] = experiment: Antiproliferative activity against human K562 cells after 72 hrs by MTT assay; format: functional, cell-based; settings: K562, 72 h; method in brief: as §1
H22 [3] = experiment: Antiproliferative activity against […] cells after 72 hrs by MTT assay; format: functional, cell-based; settings: Mus musculus, H22, 72 h; method in brief: as §1
KB = experiment: Antiproliferative activity against human KB cells after 72 hrs by MTT assay; format: functional, cell-based; method in brief: as §1
MDA-MB-231 = experiment: Antiproliferative activity against human MDA-MB-231 cells after 72 hrs by MTT assay; format: functional, cell-based; settings: MDA-MB-231, 72 h; method in brief: as §1
L02 = experiment: Cytotoxicity against human LO2 cells after 72 hrs by MTT assay; format: cell-based; settings: L02, 72 h; method in brief: as §1
HepG2 = experiment: Antiproliferative activity against human HepG2 cells after 72 hrs by MTT assay; format: functional, cell-based; settings: HepG2, 72 h; method in brief: as §1
Sus scrofa [4] = species on record: Sus scrofa; experiment: Inhibition of [3H]colchicine binding to biotinylated porcine tubulin at 1 uM after 2 hrs by scintillation proximity assay
Sus scrofa [5] = species on record: Sus scrofa; experiment: Inhibition of [3H]colchicine binding to biotinylated porcine tubulin at 5 uM after 2 hrs by scintillation proximity assay
K562 [6] = experiment: Induction of apoptosis in human K562 cells assessed as early apoptotic cells at 20 nM after 48 hrs by Annexin V-APC/7-AAD staining based flow cytometry (reference value: 5.7%); format: functional
K562 [7] = experiment: Induction of mitochondrial membrane depolarization in human K562 cells at 5 nM after 48 hrs by JC-1 probe based flow cytometry (reference value: 0.6%); format: functional
Method in brief: (§2)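 K562 cells treated at 0, 5, 10 or 20 nM for 48 h. Mitochondrial membrane potential measured with JC-1 probe and the percentage of cells with collapsed potential recorded.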

K562 [8] = experiment: Induction of mitochondrial membrane depolarization in human K562 cells at 10 nM after 48 hrs by JC-1 probe based flow cytometry (reference value: 0.6%); format: functional; method in brief: as §2
K562 [9] = experiment: Cell cycle arrest in human K562 cells assessed as accumulation at G2/M phase at 10 nM after 48 hrs by propidium iodide staining based flow cytometry; format: functional
Method in brief: (§3)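 K562 cells treated at 5, 10 or 20 nM for 48 h. Stained with propidium iodide and DNA content analysed for the fraction in G2/M.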

K562 [10] = experiment: Induction of apoptosis in human K562 cells assessed as late apoptotic cells at 20 nM after 48 hrs by Annexin V-APC/7-AAD staining based flow cytometry (reference value: 5.7%); format: functional
K562 [11] = experiment: Induction of apoptosis in human K562 cells assessed as late apoptotic cells at 5 nM after 48 hrs by Annexin V-APC/7-AAD staining based flow cytometry (reference value: 5.7%); format: functional
H22 [12] = experiment: Antitumor activity against […] cells xenografted in ICR mouse assessed as reduction in tumor weight at 30 mg/kg, iv qd for 21 consecutive days; format: functional; design: scale not given: the % may be the effect or the level left
Method in brief: (§4)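 H22 cells inoculated subcutaneously into the right flank of mice. Dosing i.v. at 15 or 30 mg/kg per day, or paclitaxel 8 mg/kg every 2 days, for 21 days. Tumor size and body weight recorded every 2 days. Tumor weight compared with vehicle at day 21.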

Mus musculus [13] = experiment: Toxicity in ICR mouse xenografted with […] cells assessed as decrease in body weight up to 30 mg/kg, iv qd for 21 consecutive days measured every 2 days; format: organism-based; settings: in vivo, 48 h; method in brief: as §4
K562 [14] = experiment: Induction of apoptosis in human K562 cells assessed as early apoptotic cells at 10 nM after 48 hrs by Annexin V-APC/7-AAD staining based flow cytometry (reference value: 5.7%); format: functional
HUVEC [15] = experiment: Antivascular activity against HUVEC assessed as reduction in capillary like tube formation up to 20 nM after 6 hrs by inverted microscopic based matrigel method; format: functional, cell-based; settings: Homo sapiens
Method in brief: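 HUVECs seeded on matrigel to form capillary-like tubules, then exposed to 0, 5, 10 or 20 nM for 6 h. Disruption of tube networks scored.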

K562 [16] = experiment: Induction of apoptosis in human K562 cells assessed as late apoptotic cells at 10 nM after 48 hrs by Annexin V-APC/7-AAD staining based flow cytometry (reference value: 5.7%); format: functional
HUVEC [17] = experiment: Antimigratory activity in HUVEC after 24 hrs by wound healing based phase contrast microscopy; format: functional, cell-based; settings: Homo sapiens
Method in brief: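 Confluent HUVEC monolayer scraped to make a wound. Cells exposed to test agent and migration into the scraped area followed over 24 h.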

H22 [18] = experiment: Antitumor activity against […] cells xenografted in ICR mouse assessed as reduction in tumor weight at 15 mg/kg, iv qd for 21 consecutive days; format: functional; design: scale not given: the % may be the effect or the level left; method in brief: as §4
K562 [19] = experiment: Induction of microtubule network disruption in human K562 cells after 24 hrs by DAPI staining based immunofluorescence assay; format: functional, cell-based
Method in brief: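 K562 cells exposed at 5, 10 or 20 nM for 24 h. Microtubule network visualized by immunofluorescence against untreated cells.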

K562 [20] = experiment: Induction of mitochondrial membrane depolarization in human K562 cells at 20 nM after 48 hrs by JC-1 probe based flow cytometry (reference value: 0.6%); format: functional; method in brief: as §2
K562 [21] = experiment: Induction of apoptosis in human K562 cells assessed as early apoptotic cells at 5 nM after 48 hrs by Annexin V-APC/7-AAD staining based flow cytometry (reference value: 5.7%); format: functional
K562 [22] = experiment: Cell cycle arrest in human K562 cells assessed as accumulation at G2/M phase at 20 nM after 48 hrs by propidium iodide staining based flow cytometry; format: functional; method in brief: as §3
K562 [23] = experiment: Induction of apoptosis in human K562 cells after 48 hrs by Annexin V-APC/7-AAD staining based flow cytometry; format: functional, cell-based
K562 [24] = experiment: Cell cycle arrest in human K562 cells assessed as accumulation at G2/M phase at 5 nM after 48 hrs by propidium iodide staining based flow cytometry; format: functional; method in brief: as §3
H22 [25] = experiment: Antitumor activity against […] cells xenografted in ICR mouse assessed as reduction in tumor weight at 8 mg/kg, iv per 2 days for 21 consecutive days; format: functional; design: scale not given: the % may be the effect or the level left; method in brief: as §4
Mus musculus [26] = experiment: Toxicity in ICR mouse xenografted with […] cells assessed as decrease in body weight at 8 mg/kg, iv per 2 days for 21 consecutive days measured every 2 days; format: organism-based; settings: in vivo, 48 h; method in brief: as §4

Compound: COc1ccc2c(c1O)COC(C)C2=O (centres undefined)
- IC50 (HCT-8): 35200 nM
- IC50 [1]: 10.6 µM
- IC50 (K562 [2]): 20500 nM
- IC50 (H22 [3]): 18200 nM
- IC50 (KB): 25100 nM
- IC50 (MDA-MB-231): 30200 nM
- IC50 (L02): 22200 nM
- IC50 (HepG2): 23.7 µM

Compound: COc1ccc2c(c1O)COC=C2c1cc(OC)c(OC)c(OC)c1
- IC50 (HCT-8): 25 nM
- IC50 [1]: 4.2 µM
- IC50 (K562 [2]): 19 nM
- IC50 (H22 [3]): 10 nM
- IC50 (KB): 16 nM
- IC50 (MDA-MB-231): 28 nM
- IC50 (L02): 138 nM
- IC50 (HepG2): 0.026 µM

Compound: COc1ccc2c(c1O)COC[C@@H]2c1cc(OC)c(OC)c(OC)c1
- IC50 (HCT-8): 12 nM
- IC50 [1]: 2.5 µM
- IC50 (K562 [2]): 8 nM
- IC50 (H22 [3]): 8 nM
- IC50 (KB): 12 nM
- IC50 (MDA-MB-231): 11 nM
- inhibition (Sus scrofa [4]): 79.4%
- inhibition (Sus scrofa [5]): 92.6%
- IC50 (L02): 58 nM

Compound: COc1cc2c(cc1O)C(c1cc(OC)c(OC)c(OC)c1)=COC2
- IC50 (HepG2): > 10 µM

Compound: COc1cc2c(cc1O)C(c1cc(OC)c(OC)c(OC)c1)COC2 (centres undefined)
- IC50 (HepG2): > 10 µM

Compound: COc1ccc2c(c1O)COC[C@H]2c1cc(OC)c(OC)c(OC)c1
- IC50 (HCT-8): 940 nM
- IC50 [1]: 4.3 µM
- IC50 (K562 [2]): 460 nM
- IC50 (H22 [3]): 800 nM
- IC50 (KB): 870 nM
- IC50 (MDA-MB-231): 900 nM
- IC50 (L02): 900 nM

Compound: COc1ccc2c(c1O)COCC2c1cc(OC)c(OC)c(OC)c1 (racemic)
- Activity (K562 [6]): 54.1%
- Activity (K562 [7]): 12.7%
- IC50 (HCT-8): 30 nM
- IC50 [1]: 3.1 µM
- Activity (K562 [8]): 26.7%
- Activity (K562 [9]): 19.5%
- Activity (K562 [10]): 54.1%
- Activity (K562 [11]): 13.7%
- Activity (H22 [12]): 62.3%
- IC50 (K562 [2]): 10 nM
- Activity (Mus musculus [13]): Non-Toxic
- Activity (K562 [14]): 29%
- IC50 (H22 [3]): 11 nM
- IC50 (KB): 25 nM
- Activity (HUVEC [15]): Active
- Activity (K562 [16]): 29%
- IC50 (MDA-MB-231): 22 nM
- Activity (HUVEC [17]): Dose-dependent effect
- Activity (H22 [18]): 46.5%
- Activity (K562 [19]): Dose-dependent effect
- inhibition (Sus scrofa [4]): 76.4%
- Activity (K562 [20]): 55.1%
- Activity (K562 [21]): 13.7%
- Activity (K562 [22]): 22.4%
- inhibition (Sus scrofa [5]): 89.6%
- Activity (K562 [23]): Dose-dependent effect
- Activity (K562 [24]): 17.5%
- IC50 (L02): 95 nM
- IC50 (HepG2): 0.015 µM

Compound: COc1ccc(/C=C\c2cc(OC)c(OC)c(OC)c2)cc1O [COMBRETASTATIN A4]
- IC50 (HCT-8): 15 nM
- IC50 [1]: 2.5 µM
- Activity (H22 [12]): 55.3%
- IC50 (K562 [2]): 15 nM
- IC50 (H22 [3]): 8 nM
- IC50 (KB): 12 nM
- IC50 (MDA-MB-231): 15 nM
- Activity (H22 [18]): 44.8%
- IC50 (L02): 95 nM

Compound: CC(=O)O[C@H]1C(=O)[C@@]2(C)[C@H]([C@H](OC(=O)c3ccccc3)[C@]3(O)C[C@H](OC(=O)[C@H](O)[C@@H](NC(=O)c4ccccc4)c4ccccc4)C(C)=C1C3(C)C)[C@]1(OC(C)=O)CO[C@@H]1C[C@@H]2O [PACLITAXEL]
- Activity (H22 [25]): 72.1%
- Activity (Mus musculus [26]): Toxic
